Results: ChEMBL document CHEMBL4673181, “An investigation of the antileishmanial properties of semi-synthetic saponins” (RSC Med Chem, 2020)

Assays:
[1] = Selectivity index, ratio of ED50 for mouse RAW264.7 cells to ED50 for antileishmanial activity against axenic amastigote stage of Leishmania mexicana (MNYC/BZ/62/M379); type: toxicity; settings: read-out: Ratio ED50
How it was run: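 Selectivity index calculated as EC₅₀ in RAW macrophages (24 h alamarBlue cytotoxicity assay) divided by EC₅₀ against axenic L. mexicana amastigotes.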

[2] = Cytotoxicity against mouse RAW264.7 cells assessed as induction of cell killing incubated for 24 hrs by alamar blue dye based fluorescence analysis; settings: read-out: ED50
How it was run: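 Mouse macrophages seeded at 2.5×10^5 mL⁻¹ in DMEM/10% HIFBS, 24 h at 37 °C, 5% CO₂. Then washed and held 24 h in DMEM/2% HIFBS. Compounds 100 μM to 0.41 μM in 2% HIFBS medium for 24 h. alamarBlue 4 h, then fluorescence at 560/600 nm. Cycloheximide (50 μM) positive, DMSO negative control. EC₅₀ derived.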

Leishmania mexicana [3] = assay: Antileishmanial activity against axenic amastigote stage of Leishmania mexicana (MNYC/BZ/62/M379) assessed as induction of parasite killing incubated for 24 hrs by alamar blue dye based fluorescence analysis; type: functional; settings: read-out: ED50 (the source's name)
How it was run: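 L. mexicana axenic amastigotes (from promastigotes by pH/temperature shift; Schneider's with 20% HIFBS) at 4x10⁵ mL⁻¹, exposed to three-fold dilutions from 50 μM to 0.21 μM for 24 h at 33 °C in sealed plates. alamarBlue then added for another 24 h, fluorescence read at 560/600 nm. Amphotericin B (50 μM) positive, DMSO negative control. Duplicates on four occasions, EC₅₀ fitted.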

Leishmania mexicana [4] = assay: Antileishmanial activity against axenic amastigote stage of Leishmania mexicana (MNYC/BZ/62/M379) assessed as inhibition of parasite proliferation at 50 uM incubated for 24 hrs by alamar blue dye based fluorescence analysis; type: functional
How it was run: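 Primary single-point screen at 50 μM, in duplicate. Axenic L. mexicana amastigotes at 4x10⁵ mL⁻¹ incubated with compound 24 h at 33 °C in sealed plates, then alamarBlue for a further 24 h at the same temperature. Viability read by fluorescence at 560/600 nm against amphotericin B (50 μM) and DMSO controls.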

Leishmania mexicana [5] = assay: Antileishmanial activity against axenic amastigote stage of Leishmania mexicana (MNYC/BZ/62/M379) infected in mouse RAW264.7 cells assessed as induction of parasite killing incubated for 24 hrs by alamar blue dye based fluorescence analysis; type: functional
How it was run: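 RAW264.7 cells seeded at 2.5x10⁵ mL⁻¹ in DMEM with 10% HIFBS for 24 h at 37 °C, 5% CO₂, then infected with axenic amastigotes at 25x10⁵ mL⁻¹ in DMEM with 2% HIFBS for 24 h. Washed 5x, compound added for 24 h. Cells lysed with 0.05% SDS, then grown in Schneider's (pH7, 15% HIFBS) 48 h at 26 °C. alamarBlue 4 h, fluorescence 560/600 nm. Triplicate, three occasions.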

In the case of `CC1(C)CC[C@]2(C(=O)O)CC[C@]3(C)C(=CC[C@@H]4[C@@]5(C)CC[C@H](O)[C@@](C)(C=O)[C@@H]5CC[C@]43C)[C@@H]2C1`, the selectivity ratio [1] is reported as 3.8, the CC50 at 24 h [2] is reported as 36.6 µM and the EC50 (Leishmania mexicana [3]) is reported as 9.6 µM. The inhibition at 50 µM (Leishmania mexicana [4]) was ≥ 95%.

With `C#CCOC(=O)[C@]12CCC(C)(C)C[C@H]1C1=CC[C@@H]3[C@@]4(C)CC[C@H](O)[C@@](C)(CO)[C@@H]4CC[C@@]3(C)[C@]1(C)CC2` the EC50 (Leishmania mexicana [3]) was 15.1 µM and the inhibition at 50 µM (Leishmania mexicana [4]) was ≥ 95%.

`C[C@H](O)[C@H]1OC(C[C@@H]2OC[C@@]3(C)[C@@H]4CC[C@]5(C)[C@H](CC=C6[C@@H]7CC(C)(C)CC[C@]7(C(=O)O)CC[C@]65C)[C@@]4(C)CC[C@@H]3O2)[C@@H](O)[C@@H]1O` (some centres not stated) showed a selectivity ratio [1] of 2.9, a CC50 at 24 h [2] of 30.2 µM and an EC50 (Leishmania mexicana [3]) of 10.3 µM. For the same compound, the inhibition at 50 µM (Leishmania mexicana [4]) was ≥ 95%.

For `CN(C)CCCNC(=O)N[C@]12CCC(C)(C)C[C@H]1C1=CC[C@@H]3[C@@]4(C)CC[C@@H]5OC(C)(C)OC[C@@]5(C)[C@@H]4CC[C@@]3(C)[C@]1(C)CC2`, the EC50 (Leishmania mexicana [3]) was 17.5 µM and the inhibition at 50 µM (Leishmania mexicana [4]) was ≥ 95%.

With `CC1(C)CC[C@]2(C(=O)O)CC[C@]3(C)C(=CC[C@@H]4[C@@]5(C)CC[C@@H]6OCOC[C@@]6(C)[C@@H]5CC[C@]43C)[C@@H]2C1` the EC50 (Leishmania mexicana [3]) was 14.9 µM and the inhibition at 50 µM (Leishmania mexicana [4]) was ≥ 95%.

With `CC1(C)CC[C@]2(C(=O)O)CC[C@]3(C)C(=CC[C@@H]4[C@@]5(C)CC[C@@H]6O[C@H]([C@H](O)[C@@H](O)[C@@H](O)CO)OC[C@@]6(C)[C@@H]5CC[C@]43C)[C@@H]2C1` the EC50 (Leishmania mexicana [3]) was 14.6 µM and the inhibition at 50 µM (Leishmania mexicana [4]) was ≥ 95%.

`CC1(C)CC[C@]2(C(=O)O)CC[C@]3(C)C(=CC[C@@H]4[C@@]5(C)CC[C@@H]6O[C@H]([C@H](O)[C@@H](O)[C@H](O)[C@H](O)CO)OC[C@@]6(C)[C@@H]5CC[C@]43C)[C@@H]2C1` gave a selectivity ratio [1] of 6.7, a CC50 at 24 h [2] of 29.6 µM and an EC50 (Leishmania mexicana [3]) of 4.5 µM. For the same compound, the inhibition at 50 µM (Leishmania mexicana [4]) was ≥ 95%.

With `CC1(C)CC[C@]2(NC(=O)N3CCCC3)CC[C@]3(C)C(=CC[C@@H]4[C@@]5(C)CC[C@H](O)[C@@](C)(CO)[C@@H]5CC[C@]43C)[C@@H]2C1` the EC50 (Leishmania mexicana [3]) was 15.3 µM and the inhibition at 50 µM (Leishmania mexicana [4]) was ≥ 95%.

In the case of `CO[C@H]1O[C@H]([C@@H]2OC[C@@]3(C)[C@@H]4CC[C@]5(C)[C@H](CC=C6[C@@H]7CC(C)(C)CC[C@]7(C(=O)O)CC[C@]65C)[C@@]4(C)CC[C@@H]3O2)[C@@H](O)[C@H](O)[C@H]1O`, the selectivity ratio [1] is reported as 5, the CC50 at 24 h [2] is reported as 29.7 µM and the EC50 (Leishmania mexicana [3]) is reported as 6 µM. The inhibition at 50 µM (Leishmania mexicana [4]) was ≥ 95%.

In the case of `CC1(C)CC[C@]2(C(=O)O)CC[C@]3(C)C(=CC[C@@H]4[C@@]5(C)CC[C@H](OC(=O)CCC(=O)O)[C@@](C)(COC(=O)CCC(=O)O)[C@@H]5CC[C@]43C)[C@@H]2C1`, the selectivity ratio [1] is reported as > 44, the CC50 at 24 h [2] is reported as > 100 µM and the EC50 (Leishmania mexicana [3]) is reported as 2.3 µM. The inhibition at 50 µM (Leishmania mexicana [4]) was ≥ 95% and the ED50 (Leishmania mexicana [5]) was >50 µM.

For `C[C@@H]1O[C@@H](C[C@@H]2OC[C@@]3(C)[C@@H]4CC[C@]5(C)[C@H](CC=C6[C@@H]7CC(C)(C)CC[C@]7(C(=O)O)CC[C@]65C)[C@@]4(C)CC[C@@H]3O2)[C@H](O)[C@H](O)[C@H]1O`, the EC50 (Leishmania mexicana [3]) was 13.9 µM and the inhibition at 50 µM (Leishmania mexicana [4]) was ≥ 95%.

With `COC(=O)[C@]12CCC(C)(C)C[C@H]1C1=CC[C@@H]3[C@@]4(C)CC[C@@H]5O[C@H](c6ccccc6C(=O)O)OC[C@@]5(C)[C@@H]4CC[C@@]3(C)[C@]1(C)CC2` the selectivity ratio [1] was 0.5, the CC50 at 24 h [2] was 4.8 µM and the EC50 (Leishmania mexicana [3]) was 10 µM. For the same compound, the inhibition at 50 µM (Leishmania mexicana [4]) was ≥ 95%.

With `COC(=O)[C@]12CCC(C)(C)C[C@H]1C1=CC[C@@H]3[C@@]4(C)CC[C@H](O)[C@@](C)(CO)[C@@H]4CC[C@@]3(C)[C@]1(C)CC2` the EC50 (Leishmania mexicana [3]) was 12 µM and the inhibition at 50 µM (Leishmania mexicana [4]) was ≥ 95%.

`CC1(C)CC[C@]2(NC(=O)N3CCC[C@H]3C(=O)O)CC[C@]3(C)C(=CC[C@@H]4[C@@]5(C)CC[C@@H]6OC(C)(C)OC[C@@]6(C)[C@@H]5CC[C@]43C)[C@@H]2C1` gave a selectivity ratio [1] of 6, a CC50 at 24 h [2] of 5.4 µM and an EC50 (Leishmania mexicana [3]) of 0.9 µM. The inhibition at 50 µM (Leishmania mexicana [4]) was ≥ 95%.

Work on `CC1(C)CC[C@]2(C(=O)O)CC[C@]3(C)C(=CC[C@@H]4[C@@]5(C)CC[C@@H]6O[C@H]([C@H](O)[C@@H](O)[C@H](O)CO)OC[C@@]6(C)[C@@H]5CC[C@]43C)[C@@H]2C1` yielded a selectivity ratio [1] of 3, a CC50 at 24 h [2] of 29.2 µM and an EC50 (Leishmania mexicana [3]) of 9.7 µM. The inhibition at 50 µM (Leishmania mexicana [4]) was ≥ 95%.

In the case of `COC(=O)[C@]12CCC(C)(C)C[C@H]1C1=CC[C@@H]3[C@@]4(C)CC[C@@H]5O[C@H]([C@H](O)[C@@H](O)[C@H](O)[C@H](O)CO)OC[C@@]5(C)[C@@H]4CC[C@@]3(C)[C@]1(C)CC2`, the selectivity ratio [1] is reported as 1.1, the CC50 at 24 h [2] is reported as 10.2 µM and the EC50 (Leishmania mexicana [3]) is reported as 9.5 µM. For the same compound, the inhibition at 50 µM (Leishmania mexicana [4]) was ≥ 95%.

`CC(=O)OC[C@@]1(C)[C@@H]2CC[C@]3(C)[C@H](CC=C4[C@@H]5CC(C)(C)CC[C@]5(NC(=O)N5CCCC5)CC[C@]43C)[C@@]2(C)CC[C@@H]1O` showed a selectivity ratio [1] of 1, a CC50 at 24 h [2] of 10.9 µM and an EC50 (Leishmania mexicana [3]) of 10.4 µM. For the same compound, the inhibition at 50 µM (Leishmania mexicana [4]) was ≥ 95%.

For `CC1(C)CC[C@]2(C(=O)O)CC[C@]3(C)C(=CC[C@@H]4[C@@]5(C)CC[C@@H]6O[C@H](C[C@H]7O[C@H](CO)[C@@H](O)[C@H](O)[C@H]7O)OC[C@@]6(C)[C@@H]5CC[C@]43C)[C@@H]2C1`, the selectivity ratio [1] was 4.9, the CC50 at 24 h [2] was 36.7 µM and the EC50 (Leishmania mexicana [3]) was 7.5 µM. The inhibition at 50 µM (Leishmania mexicana [4]) was ≥ 95%.

`CC(=O)OC[C@H](OC(C)=O)[C@H](OC(C)=O)[C@@H](OC(C)=O)[C@@H]1OC[C@@]2(C)[C@@H]3CC[C@]4(C)[C@H](CC=C5[C@@H]6CC(C)(C)CC[C@]6(C(=O)O)CC[C@]54C)[C@@]3(C)CC[C@@H]2O1` gave a selectivity ratio [1] of 1.5, a CC50 at 24 h [2] of 11.1 µM and an EC50 (Leishmania mexicana [3]) of 7.2 µM. For the same compound, the inhibition at 50 µM (Leishmania mexicana [4]) was ≥ 95%.

For `C[C@@H]1O[C@@H](O[C@H]2[C@H](O[C@H]3CC[C@@]4(C)[C@@H](CC[C@]5(C)[C@@H]4CC=C4[C@@H]6CC(C)(C)CC[C@]6(C(=O)O)CC[C@]45C)[C@]3(C)CO)OC[C@H](O)[C@@H]2O)[C@H](O)[C@H](O)[C@H]1O` [ALPHA-HEDERIN], the EC50 (Leishmania mexicana [3]) was 19.6 µM and the inhibition at 50 µM (Leishmania mexicana [4]) was ≥ 95%.

In the case of `CC1(C)CC[C@]2(C(=O)O)CC[C@]3(C)C(=CC[C@@H]4[C@@]5(C)CC[C@H](O[C@@H]6O[C@H](CO)[C@@H](O)[C@H](O)[C@H]6O)[C@@](C)(CO)[C@@H]5CC[C@]43C)[C@@H]2C1` [Hederagenin-3-O-beta-D-glucopyranoside], the EC50 (Leishmania mexicana [3]) is reported as > 50 µM and the inhibition at 50 µM (Leishmania mexicana [4]) is reported as ≥ 95%.
